For orientation: pKd means −log10 of the Kd, conventionally taken in molar units. As a reminder, the pIC50 is the IC50 on a negative log10 scale, so that one unit is a factor of ten.

The species entered for assay [1] is Oryctolagus cuniculus. Description: Inhibition of intestinal fluid accumulation in rabbit ligated ileal loop model at 3.3 mM injected in presence of cholera toxin after 16 hrs. The following applies: Ileum. Type of assay: functional.
The subject of assay [2] is Vibrio cholerae. The assay is described as follows: Binding affinity to Vibrio cholerae cholera toxin assessed as inhibition of cholera toxin binding to ganglioside GM1 receptor relative to ganglioside GM1 receptor antagonist […].
Assay [3] has as its system Vibrio cholerae. Description: Blockade of anti-CT antibody binding site of Vibrio cholerae cholera toxin preincubated for 15 mins before addition of anti-CT immunoglobulin G by immunoprecipitation-based SDS-PAGE.
The subject of assay [4] is Escherichia coli. Description: Binding affinity to enterotoxigenic Escherichia coli 12566 heat-labile enterotoxin assessed as inhibition of heat-labile enterotoxin binding to ganglioside GM1 receptor. In a few lines: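 A clarified sonicated PBS lysate of E. coli 12566 containing LT (90 μl) was incubated with or without ligand in 100 μl for 15 min at room temperature. Samples were serially diluted onto immobilized GM1 and detected by ELISA with polyclonal rabbit anti-CT serum as primary antibody.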

The test system of assay [5] is Vibrio cholerae. The assay is described as follows: Binding affinity to Vibrio cholerae cholera toxin assessed as decrease in fluorescence intensity by fluorescence emission spectroscopy.
Assay [6] is filed under the species Oryctolagus cuniculus. The assay is described as follows: Inhibition of intestinal fluid accumulation in rabbit ligated ileal loop model injected in presence of cholera toxin after 16 hrs. Type of assay: functional. Conditions: Ileum.
The test system of assay [7] is Vibrio cholerae. Description: Binding affinity to Vibrio cholerae cholera toxin assessed as apparent isoelectric point at 100 mM by isoelectric focusing analysis (isoelectric point Rvb=6.8).
For assay [8], the species on record is Oryctolagus cuniculus. The assay is described as follows: Inhibition of intestinal fluid accumulation in rabbit ligated ileal loop model at 21 mM injected in presence of heat labile enterotoxin after 16 hrs. Conditions: Ileum. The class given is functional. In a few lines:
(§1)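 Rabbits were starved overnight with free access to water, then anesthetized. The ileum was tied into consecutive 7-cm loops proximal to the mesoappendix. LT-containing cell lysate (750 μl) was injected alone or with sodium linolate. After 16 h the fluid in each loop was collected and expressed as ml per cm loop length. Results are means ± SD of three independent experiments.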

Assay [9] in a line: Binding affinity to Vibrio cholerae cholera toxin assessed as quenching of intrinsic fluorescence by two-state binding model assay.
Assay [10] is described as follows: Binding affinity to Vibrio cholerae cholera toxin assessed as inhibition of cholera toxin binding to ganglioside GM1 receptor treated 15 mins before receptor addition by ELISA. (In general: An ELISA detects its analyte on a solid surface through an enzyme-linked reagent.)
Assay [11] is described as follows: Inhibition of intestinal fluid accumulation in rabbit ligated ileal loop model assessed as fluid level at 10.5 mM injected in presence of heat labile enterotoxin after 16 hrs (RVb=5.5 +/- 1 ml). Type of assay: functional, Oryctolagus cuniculus, Ileum. In a few lines: as §1
Assay [12] in a line: Inhibition of intestinal fluid accumulation in rabbit ligated ileal loop model assessed as fluid level at 1.65 mM injected in presence of cholera toxin after 16 hrs (RVb=1.6 +/- 0.2 ml/cm). Type of assay: functional, Oryctolagus cuniculus, Ileum.

pIC50, pKd: −log10 of the molar value. Calls of active or inactive are those of the source. The rule behind the calls is not given here.

Consider `CCCCC/C=C\C/C=C\CCCCCCCC(=O)O`, for which the inhibition result in assay [1] and in assay [4] was “Active” throughout. For the same compound, the Ratio in assay [2] was 200. In addition, the result in assay [3] was inactive. For the same compound, the result in assay [5], in assay [7] and in assay [8] was Active. In assay [6], the Activity result is “Dose-dependent effect”.

Regarding `CCCCC/C=C\C/C=C\C/C=C\C/C=C\CCCC(=O)O` [ARACHIDONIC ACID], in assay [4], the inhibition entry was “Active”. In addition, the pKd in [9] was 3.74. Further, the pIC50 in [10] is 3.42.

Consider `CCCCC/C=C\C/C=C\CCCCCCCC(=O)O` [LINOLEIC ACID], for which the pIC50 in assay [10] was 3.39.

For `CCCCCCCC/C=C\CCCCCCCC(=O)O` [OLEIC ACID], the inhibition result in assay [4] is “Active”. Moreover, in assay [9], the pKd is 3.80. Further, the pIC50 in assay [10] is 3.39.

`CCCCCCCCCCCCCCCC(=O)O` [PALMITIC ACID]: in [10], the negative logarithm of the IC50 (pIC50) is 2.24.

Regarding `CCCCC/C=C\C/C=C\CCCCCCCC(=O)[O-].[Na+]` [SODIUM LINOLATE], the Activity came to 1 mL in assay [11] and 0.76 mL/cm in assay [12]. In addition, the pKd in assay [9] is 3.89.

On to `CCCCCCCCCCCCCCCCCC(=O)O` [STEARIC ACID], for which the pIC50 in [10] was 2.28.

These data come from ChEMBL document CHEMBL1151459, “Bile and unsaturated fatty acids inhibit the binding of cholera toxin and Escherichia coli heat-labile enterotoxin to GM1 receptor” (Antimicrob Agents Chemother, 2008).
